Test results taken from ChEMBL document CHEMBL1122379, “Design of anticandidal agents: synthesis and biological properties of analogues of polyoxin L” (J Med Chem, 1983).

Columns and labels:
Candida albicans [1] = assay: (§1) Concentration at which 50% of the cells incubated, were not able to form colonies when replated.; assay type: functional
Method in brief: (§2)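 C. albicans H-317 grown at 37 °C with stirring in yeast nitrogen base with 0.5% isoleucine and 5.0% glucose, harvested at early log phase. Cells were exposed at 1×10^6 cells/mL to twofold serial drug dilutions and incubated 48 h at 37 °C in a humid chamber. Wells were plated on potato dextrose agar for 2 days at 37 °C. Viability was taken as colonies versus hemocytometer counts.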

[2] = target: Chitin synthase 1 (Candida albicans) (UniProt P23316); assay: Inhibitory activity against chitin synthetase from Candida albicans H-317; assay type: functional
Chain of Chitin synthase 1 (Candida albicans) (P23316 whole entry, looked up): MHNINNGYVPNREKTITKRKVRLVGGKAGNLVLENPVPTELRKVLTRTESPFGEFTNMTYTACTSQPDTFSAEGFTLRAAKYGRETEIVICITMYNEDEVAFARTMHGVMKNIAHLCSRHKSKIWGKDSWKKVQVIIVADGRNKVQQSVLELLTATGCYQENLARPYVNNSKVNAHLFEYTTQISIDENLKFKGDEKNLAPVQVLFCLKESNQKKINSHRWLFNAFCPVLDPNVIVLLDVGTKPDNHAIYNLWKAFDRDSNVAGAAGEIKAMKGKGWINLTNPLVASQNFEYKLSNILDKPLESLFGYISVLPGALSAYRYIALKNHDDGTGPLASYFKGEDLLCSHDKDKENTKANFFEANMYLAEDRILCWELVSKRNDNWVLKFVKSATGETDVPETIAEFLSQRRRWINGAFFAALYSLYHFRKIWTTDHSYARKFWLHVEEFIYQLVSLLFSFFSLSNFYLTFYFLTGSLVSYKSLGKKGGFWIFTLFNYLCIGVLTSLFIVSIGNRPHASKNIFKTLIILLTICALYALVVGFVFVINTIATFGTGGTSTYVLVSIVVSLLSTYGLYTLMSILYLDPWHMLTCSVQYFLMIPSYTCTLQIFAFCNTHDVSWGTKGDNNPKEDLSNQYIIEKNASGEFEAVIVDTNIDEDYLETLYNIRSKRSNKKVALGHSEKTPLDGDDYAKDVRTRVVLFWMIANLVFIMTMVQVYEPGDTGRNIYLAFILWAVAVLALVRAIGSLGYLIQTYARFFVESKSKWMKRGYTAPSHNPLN
Method in brief: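 Mixed membrane fraction of C. albicans H-317 (5.17 mg protein/mL stock), trypsin-activated 10 min at 37 °C with ATP in imidazole buffer pH 6.5; trypsin inhibitor, GlcNAc and UDP-[14C]GlcNAc then added with inhibitor at 10^-3 to 10^-6 M. Aliquots taken at 5–60 min, acid/ethanol-precipitated chitin filtered and scintillation-counted; ID50 = concentration giving half of initial velocity from dose-response curves.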

Candida albicans [3] = assay: Minimum effective concentration is the lowest concentration at which some (5%) morphologically abnormal cells were observed under microscopic examination.; assay type: functional; settings: read-out: MEC
Method in brief: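 C. albicans H-317 (clinical isolate) grown at 37 °C in yeast nitrogen base with 0.5% isoleucine and 5.0% glucose, harvested at early log phase, washed. Twofold serial dilutions in yeast nitrogen base, 1×10^6 cells/mL per well, 48 h at 37 °C in humid chamber with slight agitation; wells examined microscopically for lowest concentration giving ~5% abnormal cells.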

Candida albicans [4] = assay: as §1; assay type: ADME, organism-based; settings: read-out: Viability; method in brief: as §2

Row | Compound | Viability (Candida albicans [1]) [mM] | ID50 [2] [µM] | minimal effective concentration (Candida albicans [3]) [µM] | LC50 (Candida albicans [4]) [µM]
1 | NC(=O)NCCCC(N)C(=O)N[C@@H](C(=O)O)[C@H]1O[C@@H](n2ccc(=O)[nH]c2=O)[C@H](O)[C@@H]1O (some centres undefined) | >8 | 68 | 500 | 
2 | NC(C(=O)O)[C@H]1O[C@@H](n2ccc(=O)[nH]c2=O)[C@H](O)[C@@H]1O (some centres undefined) | >8 | > 100 | 8000 | 
3 | NC(Cc1ccc(Oc2ccc(O)cc2)cc1)C(=O)NC(C(=O)O)[C@H]1O[C@@H](n2ccc(=O)[nH]c2=O)[C@H](O)[C@@H]1O (some centres undefined) | 4 | 16 | 2000 | 
4 | NC(Cc1ccc(O)cc1)C(=O)NC(C(=O)O)[C@H]1O[C@@H](n2ccc(=O)[nH]c2=O)[C@H](O)[C@@H]1O (some centres undefined) |  | 4.9 | 8000 | > 8000
5 | NC(=O)OCC(O)C(O)C(N)C(=O)NC(C(=O)O)[C@H]1O[C@@H](n2cc(C(=O)O)c(=O)[nH]c2=O)[C@H](O)[C@@H]1O (some centres undefined) | 1 | 1.8 | 2 | 
6 | CCCCC(N)C(=O)NC(C(=O)O)[C@H]1O[C@@H](n2ccc(=O)[nH]c2=O)[C@H](O)[C@@H]1O (some centres undefined) | 4 | 14 | 170 | 
7 | N[C@@H](Cc1c[nH]c2ccccc12)C(=O)NC(C(=O)O)[C@H]1O[C@@H](n2ccc(=O)[nH]c2=O)[C@H](O)[C@@H]1O (some centres undefined) | >8 | 1.7 | 130 | 
8 | NC(CCc1ccccc1)C(=O)NC(C(=O)O)[C@H]1O[C@@H](n2ccc(=O)[nH]c2=O)[C@H](O)[C@@H]1O (some centres undefined) | >8 | 3.8 | 60 | 
